Assay outcomes from PubChem BioAssay.
The list is not random: actives were taken first. Their share in the collection is about 2.2%.
STAT3 blocker = IL-6 driven STAT3 reporter inhibitors, primary screen, U3A cells, luciferase, luminescence, MLSCN library; IL-6 STAT3-luciferase reporter; host cell line lacks STAT1; inhibition, % at 5.5 µM; actives 0.89% (n = 190,000);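 active = inhibition above the mean inhibition across all screened compounds plus 3 SD, cut at about 44% in these data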
PPC-1+TRAIL kill = compounds killing PPC-1 cancer cells with TRAIL present, primary screen, TRAIL potentiator project, ATPLite luminescence, uHTS | PPC-1 cells + TRAIL, ATPLite viability luminescence | actives 0.41% (n = 220,000) | cell killing (% activity), % at 4 µM or 5 µM;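 active = cell killing above 50% in the first pass at 4 µM, then a duplicate retest at 5 µM averaging 50% or more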
FLuc act counter = FLuc activators, initial screening, artefact control for FLuc-dependent activation tests, biochemical, ATPlite luminescence; activation factor at 10 µM; Luciferin 4-monooxygenase (Photinus pyralis), P08659; 200,000 tested, under 10 active; AID 1027, 2008; ATPlite luciferase biochemical, 10 min; 0 = ATP-free wells, 1 = DMSO control;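 active = luciferase activation factor, scaled between plate controls, of at least 2 with compound at 10 µM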
Target sequence (P08659 whole entry, looked up): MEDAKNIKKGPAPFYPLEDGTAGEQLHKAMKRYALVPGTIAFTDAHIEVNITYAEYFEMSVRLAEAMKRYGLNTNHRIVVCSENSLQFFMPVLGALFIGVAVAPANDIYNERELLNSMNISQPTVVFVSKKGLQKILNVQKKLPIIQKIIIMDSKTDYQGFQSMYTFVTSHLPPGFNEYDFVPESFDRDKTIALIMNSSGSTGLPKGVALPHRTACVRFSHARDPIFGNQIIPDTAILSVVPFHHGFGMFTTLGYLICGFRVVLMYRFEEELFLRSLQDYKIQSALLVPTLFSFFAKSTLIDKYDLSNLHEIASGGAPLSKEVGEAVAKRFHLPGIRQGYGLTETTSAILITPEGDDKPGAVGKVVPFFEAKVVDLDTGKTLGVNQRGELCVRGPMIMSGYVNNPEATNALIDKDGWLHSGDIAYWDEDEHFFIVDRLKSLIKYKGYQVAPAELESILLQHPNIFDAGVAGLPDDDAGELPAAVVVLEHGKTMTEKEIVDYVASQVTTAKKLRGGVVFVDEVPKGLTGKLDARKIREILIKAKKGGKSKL
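test system = cell-free luciferase reagent | medium = PBS as buffer for the ATP substrate | dosing = test compounds dosed from 2 mM stocks in 100% DMSO | incubation = 10 min at ambient temperature | detection = luminescence measurement of luciferase light output | benchmarks = low control with PBS replacing ATP, high control enzyme plus ATP without compound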
TRAIL sens C8 = viability loss with TRAIL in NB7+C8 cells, primary screen, TRAIL sensitizer project, cell-based, ATPlite luminescence. actives 1% (n = 360,000). inhibition (viability loss, TRAIL sensitization), % at 10 µM;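 active = compounds causing at least 50% loss of cell viability in the single-dose screen, relative to plate controls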
HSP90 inh = HSP90 inhibitors, primary screen, cell lysate, luminescence. Rabbit reticulocyte lysate, luciferase refolding luminescence, 3 h. inhibition, % at 5.6 µM. actives 0.91% (n = 290,000). AID 1789, 2009;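 active = inhibition above the screen-wide mean plus 3 SD, computed separately per campaign, cut at about 16% in these data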;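 also: inhibitors lower the luminescence because luciferase stays unfolded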
FLuc inhib CS = firefly luciferase enzyme inhibitors, primary screen, artefact control for luciferase-based inhibitor screens, biochemical, luminescence, ATPLite; 10 min; inhibition, % at 10 µM; actives 1.5% (n = 200,000); AID 1006, 2008;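 active = inhibition above about 50% when tested at 10 µM, limit read from the data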
A number is an active result; n = inactive; x = no result shown.

SMILES	STAT3 blocker	PPC-1+TRAIL kill	FLuc act counter	TRAIL sens C8	HSP90 inh	FLuc inhib CS
C=CCNC(=O)c1cc(-c2ccc3c(c2)OCO3)on1	x	x	x	51	n	x
C#CCSc1nnc(CSc2nc3ccccc3s2)n1-c1ccccc1	n	n	n	86	n	n
COc1cc(C(=O)Oc2ccccc2/C=N/NC(=O)c2ccc(Cl)cc2)cc(OC)c1OC	n	n	n	n	n	n
COc1ccc(C(=O)COc2cccc(NC(=O)c3ccco3)c2)cc1	n	n	n	n	n	n
NC(=O)NN=C1CCC(OCc2ccccc2)CC1CC(=O)O (configuration not stated)	x	x	x	n	x	x
COc1ccc(N(Cc2cc(=O)[nH]c3ccccc23)C(=O)CCl)cc1	x	x	x	95.5	n	x
CC(C)CN(C(=O)c1ccc(S(=O)(=O)N2CCOCC2)cc1)C1CCS(=O)(=O)C1 (configuration not stated)	x	x	x	n	x	x
CC(c1ccccc1)N1C(=O)c2cccnc2C1=O (configuration not stated)	x	x	x	n	n	x
O=C(CCl)N1CCN(S(=O)(=O)c2ccc3c(c2)CCC3)CC1	x	x	x	91	x	x
CSc1cc(C)n(-c2ccc(Cl)cc2)c(=S)c1C(C)=O	n	n	n	n	n	n
COc1cc(SC#N)ccc1N=Cc1c(C)[nH]n(-c2ccc(Cl)cc2)c1=O	n	n	n	68	n	n
COCCn1cnnc1SCC(=O)Nc1sc2c(c1C#N)CCC2	x	x	x	n	x	x
COc1ccc2oc(C(=O)c3ccccc3)c(N)c2c1	n	n	n	x	n	n
COCCn1c2nc(=O)n(-c3ccccc3)c(=O)c-2nc2ccccc21	x	x	x	n	x	x
O=C(CSc1nnc(-c2ccc(O)cc2)o1)Nc1ccccc1	x	x	x	n	n	x
Cc1cccc(C)c1-n1nnnc1C(c1ccnc2ccccc12)N(C)Cc1ccccc1 (configuration not stated)	x	x	x	n	x	x
O=C1C(=O)c2cccnc2-c2ncccc21	x	x	x	96	x	x
Clc1nc2nc3n(c2nc1Cl)CCC3	x	n	x	n	n	x
O=C(CCCOc1ccc(Cl)cc1)N1CCCCC1	n	n	n	n	n	n
CSc1n[nH]c(NCc2ccc(Cl)cc2)n1	n	n	n	n	n	n
Cc1ccc(CS(=O)(=O)c2ncc(Cl)c(C(=O)Nc3ccc(OC(F)F)cc3)n2)cc1	x	x	x	88	n	x
COc1cc(C(=O)Oc2ccccc2/C=N/NC(=O)c2ccc(C)c(Cl)c2)cc(OC)c1OC	n	52	n	n	n	n
NC(=O)c1ccsc1NC(=O)COC(=O)Cc1ccsc1	n	n	n	n	n	n
Cc1ccccc1NC(=O)c1c(C)[nH]c(=S)c(C#N)c1-c1ccco1	n	60	n	n	n	n
Cc1ccc(S(=O)(=O)NC(=O)Nc2ccc(Cl)cn2)cc1	n	n	n	n	n	n
SMILES	STAT3 blocker	PPC-1+TRAIL kill	FLuc act counter	TRAIL sens C8	HSP90 inh	FLuc inhib CS
COc1cc(OC)c2c(=O)cc(-c3cccnc3)oc2c1	x	n	x	n	n	x
O=C1N/C(=C\c2ccc(O)cc2)C(=O)c2ccccc21	n	n	n	n	n	93
COc1ccc(-c2cc(C(=O)OCC(=O)c3c(N)n(C)c(=O)n(C)c3=O)c3ccccc3n2)cc1	n	n	n	n	n	n
CC(NC1=CC(=O)c2cccnc2C1=O)C(O)c1ccccc1 (configuration not stated)	x	x	x	83	x	x
O=C(Nc1cccc(Cl)c1)c1csc(COCCO)n1	x	x	x	n	x	x
Cc1ccc(S(=O)(=O)N(C)C[C@@H]2OCc3cn(nn3)CCCC(=O)N([C@@H](C)CO)C[C@H]2C)cc1	x	x	x	n	x	x
CC(C)(C)C(=O)Nc1nc2cc3c(cc2s1)OCO3	x	n	x	n	n	x
C(=N\Nc1nc2ccccc2[nH]1)/c1ccccc1	n	x	n	n	n	n
C/C(Cn1nnc([N+](=O)[O-])n1)=N\NC(=O)c1ccc(O)cc1	x	n	x	57.0	n	x
COc1cc(NC(=O)CCc2nnc3ccc(N4CCN(C)CC4)nn23)cc(OC)c1	x	x	x	n	n	x
COc1ccc(-c2cc(C(=O)c3c(N)n(C)c(=O)n(C)c3=O)c3ccccc3n2)cc1	x	77	x	81	n	x
CN(C)CCCN(C(=O)c1nc2ccccc2s1)c1nc2ccc(F)cc2s1	x	x	x	n	x	x
CS(=O)(=O)N(CC(=O)N/N=C/c1cccc2c1OCCO2)c1ccccc1Br	n	n	n	n	n	n
Cc1ccc(C(C)C)c(OCC(=O)NNCC(=O)Nc2cccc(F)c2)c1	x	x	x	n	x	x
CCOC(=O)Cc1csc(NC(=O)c2cc3c(s2)CCCC3)n1	n	n	n	53.7	n	61.1
CCOc1cc(CNCCc2ccc(S(N)(=O)=O)cc2)ccc1OCc1ccc(Cl)cc1	n	n	n	73	n	n
CCCC1CC(C(=O)Nc2ccccc2)C(=O)O1 (configuration not stated)	x	x	x	n	x	x
Cc1cc(C(=O)COC(=O)c2n[nH]c(=O)c3ccccc23)c(C)n1C	x	x	x	n	x	x
CCOc1ccc(NC(=O)c2nsc(Cl)c2Cl)cc1	n	n	n	n	n	51
O=C(Nc1ccc(S(=O)(=O)N2CCCCC2)cc1)c1ccc(CN2CCc3ccccc3C2)cc1	87	n	n	n	n	n
CC(C)C[C@H](NC(=O)c1nc[nH]c1C(=O)N[C@@H](CCCCNC(=O)OC(C)(C)C)C(=O)OC(C)(C)C)C(=O)OC(C)(C)C	x	n	x	51.3	x	x
CC(C)(C)OC(=O)NCc1ccc(CNC(=O)c2[nH]cnc2C(=O)N[C@@H](Cc2ccccc2)C(=O)OCc2ccccc2)cc1	x	x	x	n	n	x
COc1ccc(S(=O)(=O)N2CCCCCC2)cc1C(=O)N(C)CC(=O)Nc1cc(C)ccc1C	x	x	x	n	n	x
O=C(O)CCC(NC(=O)c1ccc(Cl)cc1)C(=O)O (configuration not stated)	n	n	n	n	n	n
Cc1ccc(S(=O)(=O)NCC(NCc2ccc(F)cc2)c2ccccc2)cc1 (configuration not stated)	x	x	x	n	x	x
SMILES	STAT3 blocker	PPC-1+TRAIL kill	FLuc act counter	TRAIL sens C8	HSP90 inh	FLuc inhib CS
O=C(c1ccccc1F)N1CCN(c2ccc([N+](=O)[O-])c(N3CCOCC3)c2)CC1	n	n	n	n	n	90
Cc1ccc(O)c(/C=N/NC(=O)c2[nH]ncc2Br)c1	n	n	n	n	n	74
CCN(CC(=O)NCc1ccc(F)cc1)C(=O)Cc1ccc(OC)cc1	x	x	x	n	n	x
Clc1ccc(-c2nc3ccccn3c2CN2CCCCC2)cc1	45.7	n	n	n	n	n
Cc1ccc(CN=c2c([N+](=O)[O-])nn(-c3cccc(C)c3)n2O)cc1	n	n	n	49	n	n
C#CCOCCOCCOCCNc1nc(N2CCN(C(=O)[C@H](CCC(=O)O)n3cc(C(N)CC(C)C)nn3)CC2)nc(N2CCN(C(=O)[C@H](CCC(=O)O)n3cc(C(N)CC(C)C)nn3)CC2)n1 (some centres not stated)	x	n	n	n	17	n
CCOc1cc(/C=N/N=C(/N)c2nonc2N)cc(Br)c1OCc1ccc(Cl)cc1	n	n	n	57	n	n
O=c1[nH]c(N/N=C\c2ccc3c(c2)OCO3)nc2ccccc12	n	n	n	52.5	n	75.8
